In the library only some 2.2% were active in any assay of this set; here they are far more common.
PABP FP inh – PABP poly(A) RNA binding inhibitors, primary screen, biochemical, fluorescence polarization, uHTS. calls only at 35 µM. 1% of 290,000 active;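 also: calls also rest on retests at 20 µM and on dose response follow-up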
Target sequence (P11940 whole entry, looked up): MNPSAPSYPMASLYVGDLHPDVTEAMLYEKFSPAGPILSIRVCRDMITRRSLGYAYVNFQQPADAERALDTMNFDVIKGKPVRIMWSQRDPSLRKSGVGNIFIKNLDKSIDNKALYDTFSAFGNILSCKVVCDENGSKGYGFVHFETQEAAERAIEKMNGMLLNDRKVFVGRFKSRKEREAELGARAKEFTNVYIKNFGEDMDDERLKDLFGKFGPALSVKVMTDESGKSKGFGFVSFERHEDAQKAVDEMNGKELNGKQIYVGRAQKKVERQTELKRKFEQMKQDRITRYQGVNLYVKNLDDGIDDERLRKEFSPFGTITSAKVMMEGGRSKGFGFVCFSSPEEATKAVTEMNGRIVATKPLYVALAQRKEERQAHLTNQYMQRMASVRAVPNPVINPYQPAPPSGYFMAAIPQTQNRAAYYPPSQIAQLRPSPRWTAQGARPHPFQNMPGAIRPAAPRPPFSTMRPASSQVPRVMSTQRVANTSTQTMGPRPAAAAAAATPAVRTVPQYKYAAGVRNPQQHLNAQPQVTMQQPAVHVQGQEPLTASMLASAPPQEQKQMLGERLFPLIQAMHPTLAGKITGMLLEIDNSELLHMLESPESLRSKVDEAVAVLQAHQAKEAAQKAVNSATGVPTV
eIF4H inh – human eIF4H binding inhibitors, primary screen, translation initiation inhibitor project, biochemical, uHTS, fluorescence polarization | Eukaryotic translation initiation factor 4H (Homo sapiens), Q15056 | inhibition, % at 35 µM | eIF4H fluorescence polarization binding assay | 0.94% of 290,000 active;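 also: calls also rest on retests at 20 µM and on dose response follow-up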
IMP-1 inhibitor – IMP-1 metallo-beta-lactamase inhibitors, primary screen, biochemical, epi-absorbance readout, Pseudomonas aeruginosa enzyme | purified IMP-1, nitrocefin hydrolysis, epi-absorbance fluorescence | inhibition, % at 5.6 µM | 0.45% of 290,000 active;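 active = inhibition above the mean plus 3 SD of all compounds in the same screening run, cut at about 4.5% in these data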;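 also: 0% = IMP-1 with DMSO and 100% = DMSO wells lacking enzyme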
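Assay system: purified IMP-1; Quantity: IMP-1 0.2 nM before substrate addition; Medium: HEPES buffer pH 7.1 with ZnSO4 and Brij 35; Incubation: 15 min enzyme–compound preincubation, then 25 min nitrocefin reaction, 25 °C; Signal: fluorescence quenching readout, ex 480/em 530 nm; Controls: DMSO with and without IMP-1; Repeats: singlicate testing.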
VIM-2 inh – VIM-2 metallo-beta-lactamase inhibitors, primary screen, biochemical, epi-absorbance readout, Pseudomonas aeruginosa enzyme. purified VIM-2, nitrocefin hydrolysis, epi-absorbance fluorescence. inhibition, % at 5.6 µM. 0.89% of 290,000 active. AID 1527, 2009;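 active = inhibition above the mean of all tested compounds plus 3 SD, cutoff set per screening run, cut at about 7.5% in these data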;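 also: red hydrolysis product quenches plate fluorescence so inhibitors raise well fluorescence; 0% = enzyme with DMSO and 100% = DMSO without enzyme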
PABP1 MLLE inh – inhibitors of PABP1 MLLE–PAM2 peptide binding, primary screen, biochemical, fluorescence polarization, FITC-PAM2, GST-MLLE | Polyadenylate-binding protein 1 (Homo sapiens), P11940 | inhibition, % at 20 µM | 0.36% of 360,000 active | AID 588489, 2011; in the data active = inhibition above about 35%, passing the limit was not always enough;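 also: plate controls were DMSO wells with GST-MLLE for no effect and wells lacking GST-MLLE protein for full effect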
Numbers without * were called inactive; i = inactive; ? = inconclusive; . = no result shown; + = active, no number; ! = not confirmed by another sample. Unless noted, no rule for the calls is given here.

SMILES | PABP FP inh | eIF4H inh | IMP-1 inhibitor | VIM-2 inh | PABP1 MLLE inh
CC(C(=O)Nc1ccc(C(=O)O)c(O)c1)N1C(=O)/C(=C\c2ccco2)SC1=S (stereo unspecified) | + | 100* | 4 | -2 | -15
COc1cccc(/C=C/C(=O)OC(C)C(=O)Nc2c(C)n(C)n(-c3ccccc3)c2=O)c1 (stereo unspecified) | i | 3 | 2 | 1 | -1
O=C1CC(c2ccc(O)c(O)c2)Oc2c1ccc(O)c2O (stereo unspecified) | + | 94* | . | . | -10
O=C1NN(c2ccc(F)cc2)C(=O)/C1=C\C=C\c1ccco1 | + | 88* | 0 | -1 | 0
Cc1ccc(OCc2nnc(SCC(=O)c3cccc([N+](=O)[O-])c3)n2C)cc1 | i | 10 | -2 | 0 | -86
Brc1ccccc1C1=Nn2c(nnc2-c2ccco2)SC1 | i | 11 | -2 | 8.0* | 11
O=C(CSc1nnc(CNC(=O)c2ccccc2)o1)NCc1ccc2c(c1)OCO2 | i | -14 | -2 | -3 | -11
N=C1/C(=C/c2cccn2-c2ccc([N+](=O)[O-])cc2)C(=O)N=C2SC=CN12 | i | 15 | -2 | -3 | -5
Cc1cc(-c2n[nH]c(=S)n2/N=C/C=C/c2ccco2)n[nH]1 | + | 93* | -3 | -4 | -22
COc1cccc(F)c1C(=O)NC(=O)Nc1ccc2nc(C)oc2c1 | + | 82 | 1 | 0 | 82
CC(C)(C)c1ccc(S(=O)(=O)N2CCC(NC(=O)c3ccco3)CC2)cc1 | i | 0 | -3 | -5 | 1
CC(/C=C\c1cccnc1)=C/C(=O)O | i | 73*! | -4 | -3 | 5
CC[n+]1c(/C=C/N(C)c2ccccc2)oc2ccc(Cl)cc21 | i | -2 | -4 | 1 | -7
N#Cc1c2c(c(NCc3cccnc3)n3c1nc1ccccc13)CCC2 | i | 33 | -5 | 12* | 12
O=C(N/N=C/c1cccc(OCc2ccccc2)c1)c1cccs1 | i | -11 | 0 | 0 | 13
O=c1cc(/C=C/c2cccs2)[nH]c2ccccc12 | i | -6 | -3 | -1 | 11
CCOC(=O)CCCCCC(=O)Nc1ccc2c(c1)C(=O)N([C@H](C)CO)C[C@H](C)[C@H](CN(C)C(=O)C1CCCCC1)OCCCC[C@@H](C)O2 | . | . | . | . | 4
COc1cc(CNc2ncnc3c2ncn3[C@H]2CN(Cc3ccc4c(c3)OCO4)C[C@@H](CO)O2)cc(OC)c1OC | . | . | . | . | 21
C=CCN(CC=C)C(=S)Nc1ccc2nsnc2c1 | i | 13 | -3 | 1 | 52*
Cc1ccccc1N1CCN(C2=NC(=O)/C(=C/c3cn[nH]c3-c3ccccc3)S2)CC1 | + | ? | -1 | -1 | -3
CCOC(=O)C1CCCN(C(=O)/C(=C/c2ccco2)NC(=O)c2ccccc2)C1 (stereo unspecified) | i | 11 | 5.2* | 1 | -14
COc1ccc(-c2cc(-c3ccco3)[nH]c(=O)c2C#N)cc1 | + | 74* | 1 | 2 | 7
Cc1ccc2oc(=O)c3cc(C(=O)NCc4ccco4)sc3c2c1 | i | 3 | -3 | -2 | 0
Cc1ccc(NC(=O)Nc2nnc(CSCCOc3ccc(Cl)cc3)s2)cc1 | + | 84 | 0 | -2 | -30
N#C/C(=C\c1sc(N2CCOCC2)nc1-c1ccccc1)C(=O)Nc1cccc2ccccc12 | + | 55* | -3 | -2 | .
SMILES | PABP FP inh | eIF4H inh | IMP-1 inhibitor | VIM-2 inh | PABP1 MLLE inh
CCN(CC)c1ccc(C=C(c2nnnn2-c2ccc(C)cc2)c2nnnn2-c2ccc(C)cc2)cc1 | i | 53* | 52* | -3 | -71
Nc1nnc(CC(=O)N/N=C/c2ccc(-c3ccccc3)o2)s1 | + | 82 | -3 | -3 | -21
O=c1c(-c2ccccc2)n[nH]c2ccccc12 | i | -5 | -1 | -3 | -6
CC(C)(C)c1ccc2c(c1)OC(C(=O)N/N=C\c1ccc(-c3cccc(C(=O)O)c3)o1)CO2 (stereo unspecified) | + | 73* | -3 | -4 | 2
CC1CCN(Cc2cc(=O)oc3cc4c(cc23)CCCC4)CC1 | i | -2 | 0 | -1 | -6
CC1(OC(=O)C2CCCC2)C(=O)C=C2C=C(c3ccsc3)N(Cc3ccco3)C=C2C1=O (stereo unspecified) | + | 94* | . | . | 7
COCCn1c(=N)c(C(=O)NCc2ccco2)cc2c(=O)n3ccccc3nc21 | + | 113* | -1 | 1 | 29
Cc1cccc2c1c1ccc3c(c1n2C)C(=O)C=CC3=O | i | 24 | 5.2* | 2 | 35
Clc1ccc(N2COC3c4cccc5cccc(c45)C32)cc1 (stereo unspecified) | i | -7 | 1 | -4 | 7
COc1ccc(-c2c(C(=O)O)c(C(=O)O)c3n2CCC3)cc1 | i | -13 | -1 | 11* | 5
COc1ccccc1N1C(=N)S/C(=C\c2ccc(-c3ccccc3C(=O)O)o2)C1=O | i | 59* | -2 | 2 | -89
COc1cc(/C=C(\C#N)C(=O)c2c[nH]c3ccccc23)cc(OC)c1O | i | ? | 4.8* | -3 | -141
NC(=O)c1nsc(C(=O)N(c2cccc(F)c2)C(C(=O)NCC2CCCO2)c2c[nH]c3ccccc23)c1N (stereo unspecified) | i | -3 | -4 | -2 | 14
S=c1nc(-c2ccccc2)oc2c1CCCC2 | i | -8 | -1 | -7 | 36
Cc1nc(NCC(c2ccccc2)N(C)C)c2c(C)c(C)sc2n1 (stereo unspecified) | i | -5 | -5 | 7.8* | 0
CCN(CC(=O)NCc1ccc(Cl)cc1)CC(=O)NC1(C#N)CCCC1 | i | -11 | 0 | 2 | -3
CSc1nc2ccc(NC(=O)NC(=O)c3c(F)cccc3F)cc2s1 | i | -6 | 0 | -3 | 6
COc1ccccc1CNC(=O)C(=O)NCC1CCCO1 (stereo unspecified) | + | + | -1 | -2 | -9
CN(Cc1ccccc1)C(=O)C1CCN(S(=O)(=O)c2ccc3nc4c(c(C(=O)O)c3c2)CCCC4)CC1 | i | 66* | 5.5* | 1 | -6
COc1ccc(Sc2nc(-c3ccccn3)ncc2OC)cc1 | i | -6 | -6 | 7.9* | -9
CCOC(=O)N1CCN(S(=O)(=O)N2CCCC(C(=O)NCc3cc(Br)ccc3OC)C2)CC1 (stereo unspecified) | . | . | . | . | -2
CCC1CCCCN1CCNS(=O)(=O)c1ccc2c(c1)oc(=O)n2C (stereo unspecified) | i | -1 | -3 | -4 | -12
CCCCCCCNC(=O)C1(CC2CC(c3ccc(Cl)cc3)=NO2)CCNCC1 (stereo unspecified) | i | -7 | 1 | 3 | -10
CCOc1ccc2[nH]c(C)c(CN3CCN(CC)CC3)c(=O)c2c1 | i | -7 | 5.2* | -2 | 2
CN(CCC#N)C(=O)COC(=O)c1c2c(nc3ccccc13)/C(=C/c1ccco1)CC2 | i | 95* | 2 | 0 | -5
